In brackets after ≈: the same amount, converted by molar mass.
Legend:
Escherichia coli [1] = test: Minimum inhibitory concentration against cell wall biosynthesis of Escherichia coli GC 4560; type: functional
[2] = molecular target: T1, UDP-N-acetylenolpyruvoylglucosamine reductase (Escherichia coli K-12, UniProt P08373); test: Inhibitory concentration against MurB enzyme in Escherichia coli
T1 sequence (P08373 whole entry): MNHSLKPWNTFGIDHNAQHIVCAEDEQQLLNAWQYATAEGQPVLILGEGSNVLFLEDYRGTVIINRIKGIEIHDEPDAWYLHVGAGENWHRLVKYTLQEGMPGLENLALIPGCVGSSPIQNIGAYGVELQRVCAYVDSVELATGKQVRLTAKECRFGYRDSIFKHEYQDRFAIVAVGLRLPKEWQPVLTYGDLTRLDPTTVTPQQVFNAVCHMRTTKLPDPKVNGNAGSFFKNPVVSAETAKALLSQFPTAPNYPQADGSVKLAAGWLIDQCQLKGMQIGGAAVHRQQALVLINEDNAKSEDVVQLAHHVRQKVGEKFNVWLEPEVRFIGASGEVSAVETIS
Procedure, shortened: (§1)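 Enzyme (20 nM) preincubated 20 min with inhibitor, then substrates added to final 50 µM EP-UNAG and 100 µM NADPH. Activity followed spectrophotometrically. At least six inhibitor concentrations between 1.5 and 50 µM per compound. IC50 from sigmoid Hill curve fit (0–100).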

Streptococcus pneumoniae [3] = test: Minimum inhibitory concentration against cell wall biosynthesis of penicillin resistant Streptococcus pneumoniae GC 1894 (PRSP); type: functional
Procedure, shortened: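 Broth microdilution per NCCLS M7-A3, using Mueller–Hinton broth supplemented with 5% sheep blood. Agents tested as 2-fold serial dilutions, with a final inoculum of 1–5 × 10^5 CFU/mL.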

[4] = Minimum inhibitory concentration against cell wall biosynthesis of methicillin-susceptible Coagulase negative staphylococcus GC 646 (MSCNS); type: functional
Procedure, shortened: (§2)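 Broth microdilution per NCCLS M7-A3. Mueller–Hinton broth for staphylococci and enterococci, 2-fold serial dilutions of agent. Final inoculum 1–5 × 10^5 CFU/mL.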

Escherichia coli [5] = test: Minimum inhibitory concentration against cell wall biosynthesis of Escherichia coli GC 4559; type: functional; procedure, shortened: as §2
Enterococcus faecalis [6] = test: Minimum inhibitory concentration against cell wall biosynthesis of vancomycin susceptible (ATCC) Enterococcus faecalis GC 4555; type: functional; procedure, shortened: as §2
[7] = molecular target: UDP-N-acetylglucosamine 1-carboxyvinyltransferase (Escherichia coli K-12, UniProt P0A749); test: Inhibitory concentration against MurA enzyme in Escherichia coli
Procedure, shortened: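 Enzyme preincubated with inhibitor 10 min at 37 °C before substrates were added. Reaction ran 30 min at 37 °C and was stopped with malachite green reagent (0.03% malachite green, 1.4% ammonium molybdate, 1.3 N HCl) for phosphate read-out.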

Staphylococcus aureus [8] = test: Minimum inhibitory concentration against cell wall biosynthesis of methicillin susceptible Staphylococcus aureus GC 4543; type: functional
Procedure, shortened: (§3)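 Broth microdilution per NCCLS M7-A3 in Mueller–Hinton broth, aerobic. Agents tested as 2-fold serial dilutions, with a final inoculum of 1–5 × 10^5 CFU/mL. Plates incubated 18–22 h at 35 °C in ambient air. MIC read as the endpoint.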

[9] = molecular target: T2, UDP-N-acetylenolpyruvoylglucosamine reductase (Staphylococcus aureus, UniProt P61431); test: Inhibitory concentration against MurB enzyme in Staphylococcus aureus; procedure, shortened: as §1
T2 sequence (P61431 whole entry): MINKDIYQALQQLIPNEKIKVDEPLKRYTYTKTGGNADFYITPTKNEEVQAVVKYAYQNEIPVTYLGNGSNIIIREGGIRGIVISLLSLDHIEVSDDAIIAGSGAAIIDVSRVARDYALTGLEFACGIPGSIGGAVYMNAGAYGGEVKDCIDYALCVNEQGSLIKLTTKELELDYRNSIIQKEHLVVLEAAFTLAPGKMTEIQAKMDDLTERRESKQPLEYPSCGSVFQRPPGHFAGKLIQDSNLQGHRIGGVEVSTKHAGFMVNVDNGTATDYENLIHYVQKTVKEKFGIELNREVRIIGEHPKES

Enterococcus faecalis [10] = test: Minimum inhibitory concentration against cell wall biosynthesis of vancomycin resistant Enterococcus faecalis GC 2242 (VRE); type: functional; procedure, shortened: as §3
Streptococcus pneumoniae [11] = test: Minimum inhibitory concentration against cell wall biosynthesis of penicillin resistant Streptococcus pneumoniae GC 1894 (PRSP) in the presence of 4% bovine serum albumin; type: functional
Staphylococcus aureus [12] = test: Minimum inhibitory concentration against cell wall biosynthesis of methicillin resistant Staphylococcus aureus GC 1131; type: functional; procedure, shortened: as §3

Chain of UDP-N-acetylglucosamine 1-carboxyvinyltransferase (P0A749 whole entry): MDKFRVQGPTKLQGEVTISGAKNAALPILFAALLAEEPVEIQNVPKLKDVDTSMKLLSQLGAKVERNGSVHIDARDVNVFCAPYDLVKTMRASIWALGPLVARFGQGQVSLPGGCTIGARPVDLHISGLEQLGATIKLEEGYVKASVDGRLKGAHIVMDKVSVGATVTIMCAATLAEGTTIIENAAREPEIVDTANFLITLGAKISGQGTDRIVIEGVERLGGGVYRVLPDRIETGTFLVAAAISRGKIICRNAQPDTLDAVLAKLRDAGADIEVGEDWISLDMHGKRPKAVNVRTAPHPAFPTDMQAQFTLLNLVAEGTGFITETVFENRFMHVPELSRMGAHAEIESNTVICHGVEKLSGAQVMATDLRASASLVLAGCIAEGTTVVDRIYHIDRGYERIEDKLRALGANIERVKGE

CC1(CC(=O)c2ccc(F)cc2F)C(=O)N(c2ccc(Cl)cc2)N(c2ccc(Cl)cc2)C1=O
MIC (Escherichia coli [1]): > 200 µM
IC50 [2]: 49 µM
MIC (Streptococcus pneumoniae [3]): > 200 µM
MIC [4]: > 200 µM
MIC (Escherichia coli [5]): > 200 µM
MIC (Enterococcus faecalis [6]): 200 µM (≈ 97.9 µg/mL)
IC50 [7]: > 50 µM
MIC (Staphylococcus aureus [8]): > 200 µM
IC50 [9]: > 50 µM
MIC (Enterococcus faecalis [10]): 100 µM (≈ 48.9 µg/mL)
MIC (Streptococcus pneumoniae [11]): > 200 µM

O=C1N(c2ccc(Cl)cc2)N(c2ccc(Cl)cc2)C(=O)C1(CCOCc1ccccc1)CCOCc1ccccc1
MIC (Escherichia coli [1]): 200 µM (≈ 118 µg/mL)
IC50 [2]: 7.2 µM
MIC (Streptococcus pneumoniae [3]): 12.5 µM (≈ 7.37 µg/mL)
MIC [4]: 200 µM (≈ 118 µg/mL)
MIC (Escherichia coli [5]): > 200 µM
MIC (Enterococcus faecalis [6]): 25 µM (≈ 14.7 µg/mL)
IC50 [7]: 20.1 µM
MIC (Staphylococcus aureus [8]): 100 µM (≈ 59 µg/mL)
MIC (Staphylococcus aureus [12]): 100 µM (≈ 59 µg/mL)
IC50 [9]: 7.5 µM
MIC (Enterococcus faecalis [10]): 50 µM (≈ 29.5 µg/mL)
MIC (Streptococcus pneumoniae [11]): > 200 µM

O=C1C(CCc2ccccc2)C(=O)N(c2ccc(Cl)cc2)N1c1ccc(Cl)cc1
MIC (Escherichia coli [1]): 200 µM (≈ 85.1 µg/mL)
IC50 [2]: 35 µM
MIC (Streptococcus pneumoniae [3]): 50 µM (≈ 21.3 µg/mL)
MIC [4]: 200 µM (≈ 85.1 µg/mL)
MIC (Escherichia coli [5]): > 200 µM
MIC (Enterococcus faecalis [6]): > 200 µM
IC50 [7]: > 50 µM
MIC (Staphylococcus aureus [8]): 200 µM (≈ 85.1 µg/mL)
MIC (Staphylococcus aureus [12]): 200 µM (≈ 85.1 µg/mL)
MIC (Enterococcus faecalis [10]): 200 µM (≈ 85.1 µg/mL)
MIC (Streptococcus pneumoniae [11]): > 200 µM

O=C1C(Cc2cc(C(F)(F)F)cc(C(F)(F)F)c2)C(=O)N(c2ccc(Cl)cc2)N1c1ccc(Cl)cc1
MIC (Escherichia coli [1]): > 200 µM
IC50 [2]: 12 µM
MIC (Streptococcus pneumoniae [3]): 6.25 µM (≈ 3.42 µg/mL)
MIC [4]: 50 µM (≈ 27.4 µg/mL)
MIC (Escherichia coli [5]): 50 µM (≈ 27.4 µg/mL)
MIC (Enterococcus faecalis [6]): 50 µM (≈ 27.4 µg/mL)
IC50 [7]: > 50 µM
MIC (Staphylococcus aureus [8]): 25 µM (≈ 13.7 µg/mL)
MIC (Staphylococcus aureus [12]): 25 µM (≈ 13.7 µg/mL)
MIC (Enterococcus faecalis [10]): 25 µM (≈ 13.7 µg/mL)
MIC (Streptococcus pneumoniae [11]): > 200 µM

O=C(CC1(CC(=O)c2ccc(F)cc2F)C(=O)N(c2ccc(Cl)cc2)N(c2ccc(Cl)cc2)C1=O)c1ccc(F)cc1F
MIC (Escherichia coli [1]): 100 µM (≈ 62.9 µg/mL)
IC50 [2]: 5.8 µM
MIC (Streptococcus pneumoniae [3]): 3.12 µM (≈ 1.96 µg/mL)
MIC [4]: 25 µM (≈ 15.7 µg/mL)
MIC (Escherichia coli [5]): > 200 µM
MIC (Enterococcus faecalis [6]): 12.5 µM (≈ 7.87 µg/mL)
IC50 [7]: 9.6 µM
MIC (Staphylococcus aureus [8]): 12.5 µM (≈ 7.87 µg/mL)
MIC (Staphylococcus aureus [12]): 12.5 µM (≈ 7.87 µg/mL)
IC50 [9]: 5.2 µM
MIC (Enterococcus faecalis [10]): 12.5 µM (≈ 7.87 µg/mL)
MIC (Streptococcus pneumoniae [11]): > 200 µM

CCCCCCCC1C(=O)N(c2ccc(Cl)cc2)N(c2ccc(Cl)cc2)C1=O
MIC (Escherichia coli [1]): > 200 µM
IC50 [2]: 42 µM
MIC (Streptococcus pneumoniae [3]): 6.25 µM (≈ 2.62 µg/mL)
MIC [4]: 200 µM (≈ 83.9 µg/mL)
MIC (Escherichia coli [5]): > 200 µM
MIC (Enterococcus faecalis [6]): 200 µM (≈ 83.9 µg/mL)
IC50 [7]: > 50 µM
MIC (Staphylococcus aureus [8]): 100 µM (≈ 41.9 µg/mL)
MIC (Staphylococcus aureus [12]): 100 µM (≈ 41.9 µg/mL)
MIC (Enterococcus faecalis [10]): 100 µM (≈ 41.9 µg/mL)
MIC (Streptococcus pneumoniae [11]): > 200 µM

O=C(CC1C(=O)N(c2ccc(Cl)cc2)N(c2ccc(Cl)cc2)C1=O)c1ccc(F)cc1
MIC (Escherichia coli [1]): 200 µM (≈ 91.5 µg/mL)
IC50 [2]: 5.4 µM
MIC (Streptococcus pneumoniae [3]): 25 µM (≈ 11.4 µg/mL)
MIC [4]: > 200 µM
MIC (Escherichia coli [5]): > 200 µM
MIC (Enterococcus faecalis [6]): 50 µM (≈ 22.9 µg/mL)
IC50 [7]: 8.4 µM
MIC (Staphylococcus aureus [8]): 25 µM (≈ 11.4 µg/mL)
MIC (Staphylococcus aureus [12]): 25 µM (≈ 11.4 µg/mL)
IC50 [9]: 5.2 µM
MIC (Enterococcus faecalis [10]): 50 µM (≈ 22.9 µg/mL)
MIC (Streptococcus pneumoniae [11]): > 200 µM

CC1(CCOCc2ccccc2)C(=O)N(c2ccc(Cl)cc2)N(c2ccc(Cl)cc2)C1=O
MIC (Escherichia coli [1]): > 200 µM
IC50 [2]: 20 µM
MIC (Streptococcus pneumoniae [3]): 100 µM (≈ 46.9 µg/mL)
MIC [4]: > 200 µM
MIC (Escherichia coli [5]): > 200 µM
MIC (Enterococcus faecalis [6]): > 200 µM
IC50 [7]: > 50 µM
MIC (Staphylococcus aureus [8]): > 200 µM
MIC (Staphylococcus aureus [12]): 200 µM (≈ 93.9 µg/mL)
MIC (Streptococcus pneumoniae [11]): > 200 µM

CCN(CC)CCC1C(=O)N(c2ccc(Cl)cc2)N(c2ccc(Cl)cc2)C1=O
MIC (Escherichia coli [1]): > 200 µM
IC50 [2]: > 50 µM
MIC (Streptococcus pneumoniae [3]): 100 µM (≈ 42 µg/mL)
MIC [4]: 200 µM (≈ 84.1 µg/mL)
MIC (Escherichia coli [5]): > 200 µM
MIC (Enterococcus faecalis [6]): 200 µM (≈ 84.1 µg/mL)
IC50 [7]: > 50 µM
MIC (Staphylococcus aureus [8]): > 200 µM
MIC (Staphylococcus aureus [12]): 100 µM (≈ 42 µg/mL)
MIC (Enterococcus faecalis [10]): 200 µM (≈ 84.1 µg/mL)
MIC (Streptococcus pneumoniae [11]): > 200 µM

O=C1C(CCSCc2ccccc2)C(=O)N(c2ccc(Cl)cc2)N1c1ccc(Cl)cc1
MIC (Escherichia coli [1]): 200 µM (≈ 94.3 µg/mL)
IC50 [2]: 5.2 µM
MIC (Streptococcus pneumoniae [3]): 6.25 µM (≈ 2.95 µg/mL)
MIC [4]: 50 µM (≈ 23.6 µg/mL)
MIC (Escherichia coli [5]): > 200 µM
MIC (Enterococcus faecalis [6]): 100 µM (≈ 47.1 µg/mL)
IC50 [7]: 9.8 µM
MIC (Staphylococcus aureus [8]): 25 µM (≈ 11.8 µg/mL)
IC50 [9]: 5.1 µM
MIC (Enterococcus faecalis [10]): 50 µM (≈ 23.6 µg/mL)
MIC (Streptococcus pneumoniae [11]): > 200 µM

CCC(CC)CC1C(=O)N(c2ccc(Cl)cc2)N(c2ccc(Cl)cc2)C1=O
MIC (Escherichia coli [1]): 200 µM (≈ 81.1 µg/mL)
IC50 [2]: 50 µM
MIC (Streptococcus pneumoniae [3]): 25 µM (≈ 10.1 µg/mL)
MIC [4]: 200 µM (≈ 81.1 µg/mL)
MIC (Escherichia coli [5]): > 200 µM
MIC (Enterococcus faecalis [6]): 200 µM (≈ 81.1 µg/mL)
IC50 [7]: > 50 µM
MIC (Staphylococcus aureus [8]): 100 µM (≈ 40.5 µg/mL)
MIC (Staphylococcus aureus [12]): 100 µM (≈ 40.5 µg/mL)
MIC (Enterococcus faecalis [10]): 100 µM (≈ 40.5 µg/mL)
MIC (Streptococcus pneumoniae [11]): > 200 µM

— ChEMBL document CHEMBL1145247, “4-Alkyl and 4,4'-dialkyl 1,2-bis(4-chlorophenyl)pyrazolidine-3,5-dione derivatives as new inhibitors of bacterial cell wall biosynthesis” (Bioorg Med Chem Lett, 2005)
